Structures are written as SMILES.

This is an account of results in ChEMBL document CHEMBL1125181, “Naphthosultam derivatives: a new class of potent and selective 5-HT2 antagonists” (J Med Chem, 1991).

In test [1] the test system is Rattus norvegicus. Put plainly: The concentration required to induce head twich for 16 hours in rats when given sc (in vivo). The format is functional. An outline of the steps:
(§1)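 Rats, 6 per dose, dosed sc or po, then given mescaline 20 mg/kg iv 1 h later (6 or 16 h later for duration of action). Head twitches counted for 15 min from injection. Fewer than 3 twitches counted as antagonism.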

In test [2] the target is T1, D(2) dopamine receptor (Rattus norvegicus, UniProt P61169). Put plainly: Binding constant against dopamine receptor D2 […]. The gist of the method: (§2)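 Rat striatal membranes (0.05 mg/mL protein) in Tris-HCl with BSA 2 mg/mL, NaCl, cinanserin 10⁻⁶ M and compound. [3H]spiperone (final 0.05 nM) added after 5 min, incubation continued 40 min. Nonspecific binding from 10⁻⁶ M sulpiride. Filtration and scintillation counting.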
T1 sequence (P61169 whole entry): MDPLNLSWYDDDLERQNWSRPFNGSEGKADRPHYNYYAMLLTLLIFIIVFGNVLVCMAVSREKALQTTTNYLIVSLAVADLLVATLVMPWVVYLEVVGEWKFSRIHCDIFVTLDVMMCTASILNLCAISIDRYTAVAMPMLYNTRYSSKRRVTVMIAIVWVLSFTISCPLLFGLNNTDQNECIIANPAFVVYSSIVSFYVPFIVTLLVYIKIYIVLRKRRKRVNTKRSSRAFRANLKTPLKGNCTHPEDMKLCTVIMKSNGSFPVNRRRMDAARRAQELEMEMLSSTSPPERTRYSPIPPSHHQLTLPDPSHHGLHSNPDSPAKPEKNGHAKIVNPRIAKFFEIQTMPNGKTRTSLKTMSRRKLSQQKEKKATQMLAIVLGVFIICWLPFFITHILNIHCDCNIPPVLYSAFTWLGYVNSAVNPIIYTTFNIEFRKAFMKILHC

In test [3] the test system is Mus musculus. Kind of test: The concentration required to induce head twich in mice when given sc (in vivo). The format is functional. An outline of the steps:
(§3)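 Mice, 6 per dose, dosed sc 60 min or po 90 min before mescaline 50 mg/kg ip. Observed for 2 min starting 15 min after mescaline; head twitches scored as all-or-none.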

In test [4] the test system is Rattus norvegicus. Kind of test: The concentration required to induce head twich for 16 hours in rats when given po (in vivo). The format is functional. The gist of the method:
as §1

For test [5], the system named is Rattus norvegicus. Put plainly: The concentration required to induce head twich for 6 hours in rats when given sc (in vivo). It is filed as functional. The gist of the method:
as §1

The subject of test [6] is Mus musculus. Put plainly: The concentration required to induce head twich in mice when given po (in vivo). The format is functional. The gist of the method:
as §3

Test [7] concerns the target T2, 5-hydroxytryptamine receptor 1A (Rattus norvegicus, UniProt P19327).
T2 sequence (P19327 whole entry): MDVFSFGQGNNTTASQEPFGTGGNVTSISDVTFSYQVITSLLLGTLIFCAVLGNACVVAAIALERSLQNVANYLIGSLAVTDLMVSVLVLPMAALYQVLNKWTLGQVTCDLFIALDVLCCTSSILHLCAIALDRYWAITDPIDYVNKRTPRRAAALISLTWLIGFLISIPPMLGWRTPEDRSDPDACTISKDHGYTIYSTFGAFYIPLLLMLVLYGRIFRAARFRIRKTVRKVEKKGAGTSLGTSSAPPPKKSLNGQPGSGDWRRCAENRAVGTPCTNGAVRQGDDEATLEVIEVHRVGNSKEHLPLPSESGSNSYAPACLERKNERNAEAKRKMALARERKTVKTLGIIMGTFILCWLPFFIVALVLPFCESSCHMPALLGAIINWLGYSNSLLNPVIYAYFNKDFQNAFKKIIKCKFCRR
Kind of test: Binding constant against 5-hydroxytryptamine 1A receptor (in vivo). The settings on record: in the assay text read “(in vitro)” for “(in vivo)”. An outline of the steps: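 Rat hippocampal membranes (1 mg/mL protein, Tris-HCl) preincubated 5 min at 37 °C with compound, then [3H]-8-OH-DPAT (final 1 nM) added for a further 10 min. Nonspecific binding from 10⁻⁵ M serotonin. Filtration through glass-fibre filters, two ice-cold buffer washes, scintillation counting of bound radioactivity.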

Test [8] has as its system Rattus norvegicus. Put plainly: The concentration required to induce head twich for 6 hours in rats when given po (in vivo). The format is functional. The gist of the method: as §1
For test [9], the target named is T3, Histamine H1 receptor (Cavia porcellus, UniProt P31389). Put plainly: Binding constant against histamine H1 receptor […]. An outline of the steps:
(§4)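 Male guinea pig cerebellar membranes (0.35 mg/mL protein) in 50 mM sodium phosphate pH 7.5. Incubated 30 min at 25 °C with compound and [3H]mepyramine (final 0.7 nM). Nonspecific binding from 10⁻⁶ M promethazine. Filtration through glass-fibre filters and liquid scintillation counting.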

For test [10], the system named is Rattus norvegicus. Kind of test: The concentration required to induce head twich for 1 hours in rats when given po (in vivo). It is filed as functional. An outline of the steps: as §1
Test [11] relates to Rattus norvegicus. Put plainly: The concentration required to induce head twich for 1 hours in rats when given sc (in vivo). It is filed as functional. The gist of the method: as §1
Test [12] has as its target T1, D(2) dopamine receptor. Put plainly: The concentration required to inhibit [3H]spiperone binding to dopamine receptor D2 in rat brain membranes (in vitro). The format is cell membranes. The gist of the method: as §2
Test [13] concerns the target T4, Adrenergic receptor alpha-1 (Rattus norvegicus, UniProt P15823+P23944+P43140).
T4 sequence (P15823 whole entry): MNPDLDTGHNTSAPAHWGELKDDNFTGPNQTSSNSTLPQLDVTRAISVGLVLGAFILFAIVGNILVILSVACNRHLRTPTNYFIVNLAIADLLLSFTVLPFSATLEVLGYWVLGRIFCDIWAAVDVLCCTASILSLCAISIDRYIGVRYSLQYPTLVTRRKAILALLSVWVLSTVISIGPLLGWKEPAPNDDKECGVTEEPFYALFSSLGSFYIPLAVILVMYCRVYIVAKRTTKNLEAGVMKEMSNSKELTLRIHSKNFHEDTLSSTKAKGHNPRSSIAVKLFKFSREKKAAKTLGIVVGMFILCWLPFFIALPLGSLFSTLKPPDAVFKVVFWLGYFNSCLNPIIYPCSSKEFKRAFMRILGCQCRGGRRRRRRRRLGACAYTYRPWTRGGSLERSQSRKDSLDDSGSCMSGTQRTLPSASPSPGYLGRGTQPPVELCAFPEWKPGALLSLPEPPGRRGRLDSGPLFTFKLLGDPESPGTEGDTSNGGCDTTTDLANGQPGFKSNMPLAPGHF
T4 sequence (P23944 whole entry): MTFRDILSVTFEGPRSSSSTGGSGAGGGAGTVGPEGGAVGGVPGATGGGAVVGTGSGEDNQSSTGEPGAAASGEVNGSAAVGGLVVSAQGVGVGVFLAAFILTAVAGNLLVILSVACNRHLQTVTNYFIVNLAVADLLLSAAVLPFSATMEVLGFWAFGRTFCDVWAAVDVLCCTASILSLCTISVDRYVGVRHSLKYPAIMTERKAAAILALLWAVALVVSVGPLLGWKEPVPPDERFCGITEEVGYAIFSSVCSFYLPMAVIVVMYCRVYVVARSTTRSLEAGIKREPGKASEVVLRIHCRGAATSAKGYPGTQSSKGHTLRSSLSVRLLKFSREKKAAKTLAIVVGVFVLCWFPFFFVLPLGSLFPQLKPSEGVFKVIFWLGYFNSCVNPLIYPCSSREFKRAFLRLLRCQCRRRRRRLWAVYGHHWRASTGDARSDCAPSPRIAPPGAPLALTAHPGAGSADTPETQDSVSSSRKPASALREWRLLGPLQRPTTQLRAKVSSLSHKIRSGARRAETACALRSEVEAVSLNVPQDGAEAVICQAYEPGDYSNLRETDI
T4 sequence (P43140 whole entry): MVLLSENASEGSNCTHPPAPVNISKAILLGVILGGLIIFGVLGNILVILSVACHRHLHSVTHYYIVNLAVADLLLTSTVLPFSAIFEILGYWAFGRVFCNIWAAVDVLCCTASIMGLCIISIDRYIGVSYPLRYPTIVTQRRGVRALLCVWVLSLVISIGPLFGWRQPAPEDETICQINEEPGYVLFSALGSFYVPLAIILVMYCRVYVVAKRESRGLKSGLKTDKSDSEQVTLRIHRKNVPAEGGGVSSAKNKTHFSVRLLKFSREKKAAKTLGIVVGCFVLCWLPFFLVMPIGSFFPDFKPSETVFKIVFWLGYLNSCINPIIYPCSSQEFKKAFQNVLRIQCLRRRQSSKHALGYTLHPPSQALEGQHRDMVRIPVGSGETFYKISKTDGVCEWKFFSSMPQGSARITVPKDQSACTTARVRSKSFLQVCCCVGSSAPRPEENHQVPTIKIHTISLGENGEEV
Kind of test: The concentration required to inhibit 3[H]prazosin binding to Alpha-1 adrenergic receptor in rat brain membranes was measured (in vitro). It is filed as cell membranes. The gist of the method:
(§5)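 Male Sprague-Dawley rat cerebrocortical membranes (0.15 mg/mL protein) in Tris-HCl pH 7.6 with BSA 2 mg/mL. Incubated 40 min at 25 °C with compound and [3H]prazosin (final 0.065 nM). Nonspecific binding from 10⁻⁶ M phentolamine. Filtration and scintillation counting. IC50 values are the mean of at least 2 runs, each with 6 concentrations in triplicate.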

Test [14] has as its target Serotonin 2 (5-HT2) receptor (Rattus norvegicus, UniProt P30994+P08909+P14842). Put plainly: The concentration required to inhibit [3H]ketanserin binding to 5-hydroxytryptamine 2 receptor in rat brain membranes (in vitro). The format is cell membranes. An outline of the steps: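 Male Sprague-Dawley rat cortical membranes (0.15 mg/mL protein) in Tris-HCl pH 7.6 with BSA 2 mg/mL. Incubated 15 min at 37 °C with compound and [3H]ketanserin (final 0.4 nM). Nonspecific binding from 10⁻⁶ M methysergide. Filtration and scintillation counting. IC50 by nonlinear regression; mean of at least 2 runs, 6 concentrations in triplicate.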

Test [15] has as its target T3, Histamine H1 receptor. Kind of test: Binding constant against histamine H1 receptor (in vitro). An outline of the steps:
as §4

Test [16] concerns the target T1, D(2) dopamine receptor. Kind of test: Binding constant against dopamine receptor D2 (in vitro). An outline of the steps:
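Rat striatal membranes (0.05 mg protein/mL, Tris-HCl with 2 mg/mL BSA, NaCl, 10^-6 M cinanserin) preincubated 5 min with test compound. [3H]spiperone (final 0.05 nM) then added for a further 40 min. Nonspecific binding defined with 10^-6 M sulpiride. Read-out by filtration and scintillation counting.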

Test [17] has as its target T4, Adrenergic receptor alpha-1. Put plainly: The concentration required to inhibit [3H]prazosin binding to Alpha-1 adrenergic receptor in rat brain membranes was measured (in vitro). It is filed as cell membranes.
For test [18] the target is unchanged. Put plainly: Binding constant against Alpha-1 adrenergic receptor (in vitro). It is filed as protein assay. An outline of the steps:
as §5

T3 sequence (P31389 whole entry): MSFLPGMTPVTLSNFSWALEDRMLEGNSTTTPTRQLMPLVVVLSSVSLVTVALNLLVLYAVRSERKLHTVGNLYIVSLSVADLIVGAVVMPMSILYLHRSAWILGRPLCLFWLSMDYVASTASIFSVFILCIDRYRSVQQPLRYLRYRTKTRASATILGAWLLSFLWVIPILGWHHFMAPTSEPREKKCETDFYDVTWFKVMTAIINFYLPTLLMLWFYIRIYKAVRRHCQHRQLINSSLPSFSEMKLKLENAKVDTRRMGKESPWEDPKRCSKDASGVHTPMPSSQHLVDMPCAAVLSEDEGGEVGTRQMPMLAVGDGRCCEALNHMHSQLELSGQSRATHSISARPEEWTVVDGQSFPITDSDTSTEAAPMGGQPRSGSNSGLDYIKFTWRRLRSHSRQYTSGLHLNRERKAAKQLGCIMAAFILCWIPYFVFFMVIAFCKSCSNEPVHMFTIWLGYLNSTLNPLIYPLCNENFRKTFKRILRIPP

Consider `O=S1(=O)c2cccc3cccc(c23)N1CCCN1CCN(c2ccc(F)cc2)CC1` [FANANSERIN], for which the ED50 (usually the dose at which the effect has come halfway, by size or by number of responders) with Rattus norvegicus [1] came out at 5.91 mg/kg; in the test with Mus musculus [3] it was 0.16 mg/kg; with Rattus norvegicus [4], 14.2 mg/kg; in the test on Rattus norvegicus [5], 0.45 mg/kg; in the test with Mus musculus [6], 0.43 mg/kg; in the test on Rattus norvegicus [8], 2.38 mg/kg. Moreover, the ED50 in the test on Rattus norvegicus [10] turned out to be 0.99 mg/kg; in the test on Rattus norvegicus [11], 0.65 mg/kg. Besides, the Ki (usually a measure of affinity in units of concentration, obtained from inhibition or displacement) on D(2) dopamine receptor [2] was greater than 1000 nM; in test [7], 70 nM; on Histamine H1 receptor [9], 25 nM. For the same compound, the IC50 (usually the concentration that inhibits the measured activity by half) at D(2) dopamine receptor [12] is greater than 1000 nM.

As to `O=S1(=O)c2cccc3cccc(c23)N1CCCCN1CCN(c2ccc(F)cc2)CC1`, the IC50 came to 11 nM in test [13], 3.7 nM in [14] and 300 nM at D(2) dopamine receptor [12].

On to `Cc1nc2sccn2c(=O)c1CCN1CCC(=C(c2ccc(F)cc2)c2ccc(F)cc2)CC1` [RITANSERIN], for which the ED50 in the test on Rattus norvegicus [1] is greater than 5 mg/kg; in the test with Mus musculus [3], 0.29 mg/kg; in the test with Rattus norvegicus [4], 18.4 mg/kg; in the test with Rattus norvegicus [5], 0.55 mg/kg; in the test on Mus musculus [6] it was 0.09 mg/kg; in the test on Rattus norvegicus [8], 1.54 mg/kg. Further, the ED50 came to 2.55 mg/kg in the test with Rattus norvegicus [10] and 0.38 mg/kg in the test on Rattus norvegicus [11]. The Ki at Histamine H1 receptor [15] came to 6 nM; at D(2) dopamine receptor [16] it was 22 nM; in test [18] it was 29 nM. Further, the IC50 came out at 37 nM in test [17] and 23 nM on D(2) dopamine receptor [12].
